Source: PubChem BioAssay
RGS4 pot: RGS4 potentiators or activators, primary screen, cell-based, HEK293 M3R inducible RGS4, calcium flux; carbachol calcium flux Fluo4; active compounds read low; B-score at 10 µM; 310,000 tested, 0.92% active; AID 463111, 2010;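 active = B-score of the integrated calcium signal more than 4 SD below the library mean, with starting fluorescence not abnormally high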;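 note: negative B-score means reduced calcium response which marks RGS4 activation or potentiation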
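Reagent: ECmax carbachol challenge; Test system: M3R-expressing HEK293 line, RGS4 induced by doxycycline; Schedule: overnight RGS4 induction, 30 min dye load 37 °C, 20 min compound RT; Detection: calcium dye Fluo4 fluorescence; Read-out: Agonist-evoked peak-minus-minimum fluorescence over baseline, integrated ratio, B score.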
MrgX1 PAM: positive allosteric modulators of MrgX1, primary screen, HEK293 cells, Fluo-4 calcium flux; AID 588675, 2011; 310,000 tested, 0.63% active; FDSS; active compounds read high; Mas-related G-protein coupled receptor member X1 (Homo sapiens), Q96LB2; B-score at 10 µM;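 active = plate-corrected calcium response at least 3 library SD above typical, normal starting fluorescence, not activating the receptor alone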;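 note: compound read alongside a low EC10 to EC30 dose of BAM8-22 agonist; peak minus trough fluorescence over baseline measured at the second addition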
Target sequence (Q96LB2 whole entry, looked up): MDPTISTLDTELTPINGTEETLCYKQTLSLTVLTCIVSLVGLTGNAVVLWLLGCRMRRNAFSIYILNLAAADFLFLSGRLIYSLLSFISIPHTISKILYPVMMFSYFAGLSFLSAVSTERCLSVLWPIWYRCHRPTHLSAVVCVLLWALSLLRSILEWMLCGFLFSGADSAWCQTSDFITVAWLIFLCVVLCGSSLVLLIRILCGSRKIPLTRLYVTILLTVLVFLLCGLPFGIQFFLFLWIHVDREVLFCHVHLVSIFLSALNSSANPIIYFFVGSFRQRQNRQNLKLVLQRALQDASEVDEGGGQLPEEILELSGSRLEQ
MrgX1 antag: antagonists of human MrgX1 receptor, primary screen, HEK293 cells, Fluo-4 calcium flux; 310,000 tested, 1.3% active; BAM8-22 antagonism; active compounds read low; AID 588676, 2011; B-score at 10 µM;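 active = calcium-response B-score plate-corrected more than 3 library SD below zero, starting fluorescence within 5 deviations, no agonist response on first addition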;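 note: peak minus trough fluorescence over baseline after final BAM8-22 challenge near maximal dose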
MrgX1 ag: agonists of human MrgX1 receptor, primary screen, HEK293 cells, Fluo-4 calcium flux; Mas-related G-protein coupled receptor member X1 (Homo sapiens), Q96LB2; Fluo-4 calcium fluorescence, agonist mode; active compounds read high; B-score at 10 µM; 310,000 tested, 0.44% active;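 active = calcium response B-score plate-corrected fluorescence ratio at least 3 library SD, with starting fluorescence B-score inside 5 SD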
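System: HEK293 cells stably expressing human MrgX1 receptor; Dosing: test compound in the initial addition of three; Schedule: overnight plating, then 30 min 37 °C plus 30 min room-temperature dye loading; Detection: kinetic calcium dye fluorescence, Fluo-4 NW; Controls: per-plate positive and negative controls for Z′ factor.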
RGS4 block: RGS4 inhibitors, primary screen, cell-based, HEK293 M3R inducible RGS4, calcium flux; Regulator of G-protein signaling 4 (Homo sapiens), P49798; Fluo-4 calcium flux; active compounds read high; triggered by carbachol at its EC20; 310,000 tested, 0.45% active; B-score at 10 µM; AID 463165, 2010;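 active = B-score, a plate-corrected calcium signal, over three deviations above library mean, with baseline fluorescence within five deviations of library mean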;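 note: RGS4 expression induced by doxycycline in cells with stable M3 receptor; B-score is computed from the integrated fluorescence ratio over baseline after carbachol; higher B-score means a larger calcium signal and so more RGS4 inhibition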
Target sequence (P49798 whole entry, looked up): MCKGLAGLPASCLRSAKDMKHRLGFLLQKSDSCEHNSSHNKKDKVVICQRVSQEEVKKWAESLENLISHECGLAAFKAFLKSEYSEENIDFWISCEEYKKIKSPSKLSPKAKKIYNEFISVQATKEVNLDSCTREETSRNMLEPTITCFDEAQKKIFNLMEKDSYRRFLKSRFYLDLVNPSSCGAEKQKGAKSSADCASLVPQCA
MrgX1 ant reconf: MrgX1 receptor antagonists, duplicate retest, confirmation, HEK293 cells, Fluo-4 calcium flux | shares compounds with MrgX1 antag | 2,300 tested, 19% active | BAM8-22 calcium flux; active compounds read low | remaining BAM8-22 calcium response % of control (active compounds read low), % at 10 µM | AID 602420, 2012;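 active = remaining agonist calcium response no higher than 100% minus 3 SD of agonist-only control wells, with starting fluorescence near control levels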;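 note: agonist BAM8-22 given at a near maximal EC90 to ECmax level; peak minus minimum fluorescence divided by baseline after agonist addition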
HEK293 Ca flux: nonspecific calcium signal in parental HEK293, confirmation, counter-screen for MrgX1 antagonist project, parental HEK293 cells, Fluo-4 calcium flux; shares compounds with MrgX1 antag; Fluo-4 calcium fluorescence, FDSS; fluorescence ratio F(max-min)/F0 at 10 µM; 4,000 tested, 2% active; AID 624111, 2012;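 active = duplicate-averaged calcium fluorescence ratio at least three times the standard deviation of buffer wells, a nonspecific response in parental cells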
HEK293 Ca counter: calcium response in parental HEK293 cells, primary screen, counter-screen for MrgX1 allosteric activator project, cell-based, Fluo-4 calcium flux, duplicate | AID 624114, 2012 | shares compounds with MrgX1 antag | Fluo-4 fluorescence ratio; active compounds read high | fluorescence ratio F(max-min)/F0 at 10 µM | 4,000 tested, 0.4% active;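 active = calcium fluorescence ratio, averaged over duplicates, at least 3 SD of the buffer-well ratio, meaning a nonspecific response in receptor-free cells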;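 note: untransfected parental HEK293 lacking MrgX1 used as counterscreen for MrgX1 allosteric activators; fluorescence change taken during the second addition on a kinetic imager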
HEK293 Ca cntr2: calcium response in parental HEK293 cells, primary screen, counter-screen for MrgX1 agonist project, cell-based, Fluo-4 calcium flux, duplicate, agonist mode; fluorescence ratio F(max-min)/F0 at 10 µM; 4,000 tested, 8.7% active; AID 624115, 2012; Fluo-4 calcium fluorescence (FDSS); active compounds read high; shares compounds with MrgX1 antag;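 active = calcium fluorescence ratio at least three times the spread of buffer wells, meaning a non-specific response in parental cells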
* hit, by the source's call. Only some compounds are listed: those with a hit (about 3.5% of all), similar ones and a draw of the others.

Results for O=C(c1ccc(N2CCN(C(=O)c3cccc(F)c3)CC2)cc1)c1cccc(F)c1 ?
RGS4 pot: inactive; MrgX1 PAM: inactive; MrgX1 antag: -4.6*; MrgX1 ag: inactive; RGS4 block: inactive; MrgX1 ant reconf: inactive; HEK293 Ca flux: inactive; HEK293 Ca counter: inactive; HEK293 Ca cntr2: inactive

Results for C=CCN1C(=O)c2cccc3c(Br)ccc(c23)C1=O ?
RGS4 pot: inactive; MrgX1 PAM: inactive; MrgX1 antag: -7.6*; MrgX1 ag: inactive; RGS4 block: inactive; MrgX1 ant reconf: inactive; HEK293 Ca flux: inactive; HEK293 Ca counter: inactive; HEK293 Ca cntr2: inactive

What do the screens show for `COc1ccccc1NC(=O)Cn1c(CCC(=O)O)ccc1-c1ccc(C)cc1`?
RGS4 pot: inactive; MrgX1 PAM: inactive; MrgX1 antag: inactive; MrgX1 ag: inactive; RGS4 block: inactive

What do the screens show for `O=C(N1CCC(n2nc(-c3ccccc3)oc2=O)CC1)C1(c2ccccc2)CC1`?
RGS4 pot: inactive; MrgX1 PAM: inactive; MrgX1 antag: inactive; MrgX1 ag: inactive; RGS4 block: inactive

How did COCCNC(=S)N1CCC(C(=O)c2ccc3c(c2)OCCO3)CC1 do in these assays?
RGS4 pot: inactive; MrgX1 PAM: inactive; MrgX1 antag: inactive; MrgX1 ag: inactive; RGS4 block: inactive

What do the screens show for `OCCC1CN(Cc2ccon2)CCN1Cc1ccc(F)c(F)c1` (stereo not given)?
RGS4 pot: inactive; MrgX1 PAM: inactive; MrgX1 antag: -8.5*; MrgX1 ag: inactive; RGS4 block: inactive; MrgX1 ant reconf: inactive; HEK293 Ca flux: inactive; HEK293 Ca counter: inactive; HEK293 Ca cntr2: inactive

What do the screens show for `CCOc1ccccc1N1CCN(C(=O)CCCN2C(=O)c3cccc4cccc(c34)C2=O)CC1`?
RGS4 pot: inactive; MrgX1 PAM: inactive; MrgX1 antag: -5.5*; MrgX1 ag: inactive; RGS4 block: inactive; MrgX1 ant reconf: inactive; HEK293 Ca flux: inactive; HEK293 Ca counter: inactive; HEK293 Ca cntr2: inactive

How did COc1ccc(CSCCNC(=S)Nc2ccccc2)cc1Cl do in these assays?
RGS4 pot: inactive; MrgX1 PAM: inactive; MrgX1 antag: inactive; MrgX1 ag: inactive; RGS4 block: inactive

What do the screens show for `CC1CCN(C(C(=O)Nc2ccc(C(C)C)cc2)c2ccc3c(c2)OCO3)CC1` (stereo not given)?
RGS4 pot: inactive; MrgX1 PAM: inactive; MrgX1 antag: -5.4*; MrgX1 ag: inactive; RGS4 block: inactive; MrgX1 ant reconf: inactive; HEK293 Ca flux: inactive; HEK293 Ca counter: inactive; HEK293 Ca cntr2: inactive

How did CCOc1ccc(OCCC(=O)OCC(=O)Nc2cc(OCC)c(N3CCOCC3)cc2OCC)cc1 do in these assays?
RGS4 pot: inactive; MrgX1 PAM: inactive; MrgX1 antag: inactive; MrgX1 ag: inactive; RGS4 block: inactive

Results for O=C(Cn1nnc(-c2ccc(CN3CCOCC3)cc2)n1)N(c1ccccc1)c1ccccc1 ?
RGS4 pot: inactive; MrgX1 PAM: inactive; MrgX1 antag: -8.6*; MrgX1 ag: inactive; RGS4 block: inactive; MrgX1 ant reconf: inactive; HEK293 Ca flux: inactive; HEK293 Ca counter: inactive; HEK293 Ca cntr2: inactive

Results for CC1(C)CC(=O)C(C=Nc2ccccc2C(=O)O)=C(O)C1 ?
RGS4 pot: inactive; MrgX1 PAM: inactive; MrgX1 antag: inactive; MrgX1 ag: inactive; RGS4 block: inactive

Results for Cn1c(=O)n(CCC(=O)O)c2ccccc21 ?
RGS4 pot: inactive; MrgX1 PAM: inactive; MrgX1 antag: inactive; MrgX1 ag: inactive; RGS4 block: inactive

What do the screens show for `COC(=O)/C(=C\Nc1ccccc1N)c1ncc(C(F)(F)F)cc1Cl`?
RGS4 pot: inactive; MrgX1 PAM: inactive; MrgX1 antag: -4.5*; MrgX1 ag: inactive; RGS4 block: inactive; MrgX1 ant reconf: inactive; HEK293 Ca flux: inactive; HEK293 Ca counter: inactive; HEK293 Ca cntr2: inactive

What do the screens show for `COCC(C)n1c(SCC(=O)NCCC2=CCCCC2)nc2ccccc2c1=O` (stereo not given)?
RGS4 pot: inactive; MrgX1 PAM: inactive; MrgX1 antag: -6.6*; MrgX1 ag: inactive; RGS4 block: inactive; MrgX1 ant reconf: inactive; HEK293 Ca flux: inactive; HEK293 Ca counter: inactive; HEK293 Ca cntr2: inactive

Results for COc1ccc(S(=O)(=O)NCC2CCCN(Cc3ccccc3C)C2)cc1 (stereo not given) ?
RGS4 pot: inactive; MrgX1 PAM: inactive; MrgX1 antag: inactive; MrgX1 ag: inactive; RGS4 block: inactive

What do the screens show for `COc1c(Cl)cc(Cl)cc1/C=C/C(=O)c1ccc(NC(=O)c2cccs2)cc1`?
RGS4 pot: inactive; MrgX1 PAM: inactive; MrgX1 antag: inactive; MrgX1 ag: inactive; RGS4 block: inactive

What do the screens show for `COC(=O)c1ccc(Nc2ncnc3c2cnn3-c2cccc(C)c2)cc1`?
RGS4 pot: inactive; MrgX1 PAM: inactive; MrgX1 antag: -4.8*; MrgX1 ag: inactive; RGS4 block: inactive; MrgX1 ant reconf: inactive; HEK293 Ca flux: inactive; HEK293 Ca counter: inactive; HEK293 Ca cntr2: inactive

How did CCC(C)Nc1nc2c(c(=O)[nH]c(=O)n2C)n1CCOc1ccccc1 (stereo not given) do in these assays?
RGS4 pot: inactive; MrgX1 PAM: inactive; MrgX1 antag: inactive; MrgX1 ag: inactive; RGS4 block: inactive

How did Cc1cccnc1Nc1nc(-c2ccc(O)cc2)cs1 do in these assays?
RGS4 pot: inactive; MrgX1 PAM: inactive; MrgX1 antag: inactive; MrgX1 ag: inactive; RGS4 block: inactive

Results for COc1cccc(C(=O)C2CCCN(C/C=C/c3ccccc3OC)C2)c1 (stereo not given) ?
RGS4 pot: inactive; MrgX1 PAM: inactive; MrgX1 antag: inactive; MrgX1 ag: inactive; RGS4 block: inactive
